Experimental findings from ChEMBL document CHEMBL1671798, “A competition assay to identify amyloidogenesis inhibitors by monitoring the fluorescence emitted by the covalent attachment of a stilbene derivative to transthyretin” (Bioorg Med Chem, 2011) are described below.

Structures are written as SMILES.

Assay [1] deals with Transthyretin (Homo sapiens) (UniProt P02766). In words: Displacement of 4-fluorophenyl 3-(4-hydroxy-3,5-dimethylstyryl)benzoate from recombinant TTR assessed as fluorescence at 37 degC after 3 hrs. Details: concentration or dose not given beside the values. In short, it runs like this:
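Recombinant WT-TTR from E. coli at 3.6 µM in 10 mM sodium phosphate, 100 mM KCl, 1 mM EDTA, pH 7.0. Test compound (7.2 µM final, added from DMSO) was preincubated 4 h at 25 °C with slow vortexing. S1 (7.2 µM final) was then added. Fluorescence (ex 328/em 384 nm) was read every 10 min for 8 h at 37 °C. The 3 h value is given as % competition fluorescence.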

Assay [2] has the same target. In words: Displacement of S-phenyl 3-(4-hydroxy-3,5-dimethylstyryl)benzothioate from human TTR assessed as fluorescence at 37 degC after 3 hrs. Details: concentration or dose not given beside the values. In outline: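 Commercial human serum with endogenous TTR (about 7.5 µM, as measured). Test compound (15 µM final) and S2 (5 µM final) were both added from DMSO stocks. Conjugate fluorescence was read every 10 min over 8 h on a plate reader. The 3 h value is given as % competition fluorescence.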

For assay [3] the target is unchanged. The assay is described as follows: Inhibition of wild type-TTR expressed in Escherichia coli assessed as amyloid fibril formation at pH 4.4 at 7. 2 uM after 72 hrs by acid-mediated aggregation assay relative to control. Details: scale not given: the % may be the effect or the level left.

In the case of `O=C(O)c1ccc(C(=O)Nc2cc(Br)c(O)c(Br)c2)cc1`, the Activity in assay [1] was 57%; in assay [2], 45%; in assay [3], 11%.

Take `O=C(O)c1cc(-c2ccc(F)cc2F)ccc1O`: the Activity was 75% in assay [1], 86% in assay [2] and 2% in assay [3].

For the molecule `Oc1c(Br)cc(CCc2ccc(OC(F)F)cc2)cc1Br`, the values for the Activity in assay [1], in assay [2] and in assay [3] were -3%, 42% and 1%, respectively.

Take `Cc1cc(Oc2ccccc2)cc(C)c1O`: the figures for the Activity in assay [1] and in assay [2] were 76% and 81%, respectively.

Regarding `O=C(O)c1ccccc1Nc1cccc(C(F)(F)F)c1`, the Activity in assay [1] turned out to be 44%; in assay [2], 97%; in assay [3], 2%.

In the case of `COc1ccccc1/C=C/c1cc(Br)c(O)c(Br)c1`, the results for the Activity in assay [1], in assay [2] and in assay [3] were -6%, 0% and 0%, respectively.

As for `COc1c(Cl)cc(C(=O)Nc2cc(Br)c(O)c(Br)c2)cc1Cl`, the Activity in assay [1] turned out to be 4%; in assay [2], 26%; in assay [3], 9%.

`CC(C(=O)O)c1ccc(-c2ccccc2)c(F)c1` (stereo unspecified): the Activity in assay [1] was determined as 93%; in assay [2], 96%; in assay [3], 29%.

As for `Oc1c(Br)cc(CCc2cccc(C(F)(F)F)c2)cc1Br`, the Activity in assay [1] was -6%; in assay [2], 3%; in assay [3], 1%.

Take `O=C(O)c1cccc(C(=O)Nc2cc(Br)c(O)c(Br)c2)c1`: the Activity in assay [1] is 77%; in assay [2], 85%; in assay [3], 11%.

On to `O=C(Nc1ccccc1)c1cc(Br)c(O)c(Br)c1`, for which the Activity in assay [1] was 42%; in assay [2] it was 61%.

In the case of `O=C(O)Cc1ccccc1Nc1c(Cl)cccc1Cl`, the Activity in assay [1] was determined as 85%; in assay [2], 99%; in assay [3] it was 17%.

With `Cc1ccc(Cl)c(Nc2ccccc2C(=O)O)c1Cl`, the Activity is 62% in assay [1], 85% in assay [2] and 3% in assay [3].

`O=C(Nc1cc(Br)c(O)c(Br)c1)c1cccc(Cl)c1`: the values for the Activity in assay [1], in assay [2] and in assay [3] were 13%, 28% and 8%, respectively.

As to `O=C(Nc1cc(Br)c(O)c(Br)c1)c1cccc(O)c1`, the Activity in assay [1] stood at 26%; in assay [2], 18%; in assay [3], 9%.

For the molecule `O=C(Nc1cc(Br)c(O)c(Br)c1)c1cccc(F)c1`, the results for the Activity in assay [1], in assay [2] and in assay [3] were 18%, 54% and 13%, respectively.

For the molecule `Brc1cc(Br)cc(Nc2ccccc2)c1`, the Activity in assay [1] turned out to be 76%; in assay [2], 100%.

Regarding `Oc1c(Br)cc(/C=C/c2ccc(Br)cc2)cc1Br`, the Activity in assay [1] is -6%; in assay [2] it was 2%; in assay [3], 2%.

Consider `Nc1cccc(C(=O)Nc2cc(Br)c(O)c(Br)c2)c1`, for which the Activity in assay [1] worked out at 35%; in assay [2], 24%; in assay [3] it was 25%.

On to `O=C(Nc1cc(Br)c(O)c(Br)c1)c1ccccc1O`, for which the results for the Activity in assay [1], in assay [2] and in assay [3] were 2%, 29% and 2%, respectively.

Regarding `O=C(Nc1cc(Br)c(O)c(Br)c1)c1ccc(O)cc1`, the Activity in assay [1] came to 32%; in assay [2], 16%; in assay [3], 21%.

Turning to `O=C(Nc1cc(Br)c(O)c(Br)c1)c1cccc(Br)c1`, the Activity in assay [1] was 13%; in assay [2], 28%; in assay [3], 8%.

Turning to `O=C(Nc1cc(Br)c(O)c(Br)c1)c1cc(F)cc(F)c1`, the values for the Activity in assay [1], in assay [2] and in assay [3] were 12%, 35% and 10%, respectively.

As to `COc1cc(CCc2cc(Br)c(O)c(Br)c2)cc(OC)c1`, the values for the Activity in assay [1], in assay [2] and in assay [3] were 3%, 30% and 1%, respectively.

In the case of `COc1c(Br)cc(C(=O)Nc2cc(Br)c(O)c(Br)c2)cc1Br`, the Activity in assay [1] is 4%; in assay [2] it was 44%; in assay [3], 10%.

As to `Cc1cccc(CCc2cc(Br)c(O)c(Br)c2)c1`, the figures for the Activity in assay [1], in assay [2] and in assay [3] were -7%, 2% and 3%, respectively.

Regarding `O=C(Nc1ccccc1)Nc1cc(Br)c(O)c(Br)c1`, the Activity in assay [1] came out at 82%; in assay [2], 100%; in assay [3] it was 9%.

On to `Cc1cccc(Nc2ccccc2C(=O)O)c1C`, for which the values for the Activity in assay [1], in assay [2] and in assay [3] were 65%, 96% and 7%, respectively.
